Measurements reported in ChEMBL document CHEMBL1121685, “Development of new mitomycin C and porfiromycin analogues” (J Med Chem, 1981).

Columns and labels:
[1] = Therapeutic ratio is expressed as ratio of optimal dose and minimum effective dose; assay type: ADME; conditions: mouse; read-out: TR
Procedure, shortened: (§1)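 10⁶ P-388 ascites cells implanted ip in CDF₁ female mice. Six mice per dose, 10 saline-injected controls, and a concurrent mitomycin C reference group. %T/C = median survival time of treated/control × 100. MED is the lowest dose giving %T/C > 125. Therapeutic ratio = optimal dose/MED.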

[2] = tested on: Mus musculus; assay: Antitumor activity against P-388 murine leukemia cells in CDF1 female mice after intraperitoneal administration at the specified optimal dose of 25.6 mg/kg; assay type: functional
[3] = tested on: Mus musculus; assay: Minimum effective dose that show activity against P-388 murine leukemia cells in CDF1 female mice, after intraperitoneal administration (optimal dose is 25.6 mg/kg); assay type: functional; conditions: P388, ip, read-out: MED; procedure, shortened: as §1
[4] = tested on: Mus musculus; assay: Effect of compound on total white blood cell count in BDG1 male mice, after intraperitoneal administration at a dose of 90.5 mg/kg on day 5; assay type: functional
[5] = tested on: Mus musculus; assay: Effect of compound on total white blood cell count in BDG1 male mice, after intraperitoneal administration at a dose of 90.5 mg/kg on day 3; assay type: functional
[6] = tested on: Mus musculus; assay: Effect of compound on total white blood cell count in BDG1 male mice, after intraperitoneal administration at a dose of 67.9 mg/kg on day 3; assay type: functional
Procedure, shortened: (§2)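 Single ip dose given on day 0 to BDG₁ male mice. Total white blood cell count measured on days 3, 5 and 7, expressed as % change from control. Highest dose was at the LD₅₀, or at twice the optimal dose where so footnoted. Significance reported at p ≤ 0.05 and p ≤ 0.01. D marks death of one or more mice.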

[7] = tested on: Mus musculus; assay: Antitumor activity against P-388 murine leukemia cells in CDF1 female mice after intraperitoneal administration at the specified optimal dose of 6.4 mg/kg; assay type: functional
[8] = tested on: Mus musculus; assay: Minimum effective dose that show activity against P-388 murine leukemia cells in CDF1 female mice, after intraperitoneal administration (optimal dose is 6.4 mg/kg); assay type: functional; conditions: P388, ip, read-out: MED; procedure, shortened: as §1
[9] = tested on: Mus musculus; assay: Effect of compound on total white blood cell count in BDG1 male mice, after intraperitoneal administration at a dose of 25.3 mg/kg on day 3; assay type: functional
Procedure, shortened: (§3)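 Single ip dose given on day 0 to BDG1 male mice over a descending dose series. Total white blood cell count is expressed as % change from untreated control on days 3, 5 and 7. Significance is flagged at p ≤ 0.05 and p ≤ 0.01.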

[10] = species on record: Mus musculus; assay: Half-wave potential produced by the compound at their optimal dose; assay type: functional; design: unit not given here
[11] = tested on: Mus musculus; assay: Number of cured survivors, 45 days after administration of compound at a dose of 24 mg/kg/day in mice; assay type: functional
[12] = tested on: Mus musculus; assay: Effect of compound on total white blood cell count in BDG1 male mice, after intraperitoneal administration at a dose of 33.8 mg/kg on day 7; assay type: functional; procedure, shortened: as §3
[13] = tested on: Mus musculus; assay: Effect of compound on total white blood cell count in BDG1 male mice, after intraperitoneal administration at a dose of 33.8 mg/kg on day 3; assay type: functional; procedure, shortened: as §3
[14] = tested on: Mus musculus; assay: Number of cured survivors, 45 days after administration of compound at a dose of 12 mg/kg/day in mice; assay type: functional
[15] = tested on: Mus musculus; assay: Activity of compound dose of 6 mg/kg/day against Murine B-16 Melanocarcinoma in mice; assay type: functional
[16] = tested on: Mus musculus; assay: Activity of compound dose of 1.5 mg/kg/day against Murine B-16 Melanocarcinoma in mice; assay type: functional
[17] = tested on: Mus musculus; assay: Number of tumored survivors, 45 days after administration of compound at a dose of 12 mg/kg/day in mice; assay type: functional
[18] = tested on: Mus musculus; assay: Activity of compound dose of 3 mg/kg/day against Murine B-16 Melanocarcinoma in mice; assay type: functional
[19] = tested on: Mus musculus; assay: Activity of compound dose of 12 mg/kg/day against Murine B-16 Melanocarcinoma in mice; assay type: functional
[20] = species on record: Mus musculus; assay: Degree of leukopenia produced by compound is assessed form Percent change in white cells on days 5; assay type: functional
Procedure, shortened: (§4)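 BDG₁ male mice received a single ip dose on day 0. The dose series topped out at the LD₅₀ level, or at twice the optimal dose for some agents. Total white blood cell count was taken on days 3, 5 and 7 and expressed as % change from untreated controls. Significance was set at p ≤ 0.05 or p ≤ 0.01.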

[21] = tested on: Mus musculus; assay: Effect of compound on total white blood cell count in BDG1 male mice, after intraperitoneal administration at a dose of 45 mg/kg on day 3; assay type: functional; procedure, shortened: as §2
[22] = tested on: Mus musculus; assay: Effect of compound on total white blood cell count in BDG1 male mice, after intraperitoneal administration at a dose of 45 mg/kg on day 7; assay type: functional; procedure, shortened: as §2
[23] = tested on: Mus musculus; assay: Effect of compound on total white blood cell count in BDG1 male mice, after intraperitoneal administration at a dose of 45 mg/kg on day 5; assay type: functional; procedure, shortened: as §2
[24] = tested on: Mus musculus; assay: Effect of compound on total white blood cell count in BDG1 male mice, after intraperitoneal administration at a dose of 25.3 mg/kg on day 7; assay type: functional; procedure, shortened: as §3
[25] = tested on: Mus musculus; assay: Number of tumored survivors, 45 days after administration of compound at a dose of 24 mg/kg/day in mice; assay type: functional
[26] = tested on: Mus musculus; assay: Activity of compound dose of 24 mg/kg/day against Murine B-16 Melanocarcinoma in mice; assay type: functional
[27] = tested on: Mus musculus; assay: Effect of compound on total white blood cell count in BDG1 male mice, after intraperitoneal administration at a dose of 33.8 mg/kg on day 5; assay type: functional; procedure, shortened: as §3
[28] = tested on: Mus musculus; assay: Effect of compound on total white blood cell count in BDG1 male mice, after intraperitoneal administration at a dose of 25.3 mg/kg on day 5; assay type: functional; procedure, shortened: as §3
[29] = tested on: Mus musculus; assay: Antitumor activity against P-388 murine leukemia cells in CDF1 female mice after intraperitoneal administration at the specified optimal dose of 12.8 mg/kg; assay type: functional
[30] = tested on: Mus musculus; assay: Minimum effective dose that show activity against P-388 murine leukemia cells in CDF1 female mice, after intraperitoneal administration (optimal dose is 12.8 mg/kg); assay type: functional; conditions: P388, ip, read-out: MED; procedure, shortened: as §1
[31] = tested on: Mus musculus; assay: Antitumor activity against P-388 murine leukemia cells in CDF1 female mice after intraperitoneal administration at the specified optimal dose of 3.2 mg/kg; assay type: functional
[32] = tested on: Mus musculus; assay: Minimum effective dose that show activity against P-388 murine leukemia cells in CDF1 female mice, after intraperitoneal administration (optimal dose is 3.2 mg/kg); assay type: functional; conditions: P388, ip, read-out: MED; procedure, shortened: as §1
[33] = tested on: Mus musculus; assay: Effect of compound on total white blood cell count in BDG1 male mice, after intraperitoneal administration at a dose of 25.6 mg/kg on day 3 (highest dose was twice the optimal dose); assay type: functional
[34] = tested on: Mus musculus; assay: Effect of compound on total white blood cell count in BDG1 male mice, after intraperitoneal administration at a dose of 12.8 mg/kg on day 3; assay type: functional; procedure, shortened: as §4
[35] = tested on: Mus musculus; assay: Effect of compound on total white blood cell count in BDG1 male mice, after intraperitoneal administration at a dose of 12.8 mg/kg on day 5; assay type: functional; procedure, shortened: as §4
[36] = tested on: Mus musculus; assay: Effect of compound on total white blood cell count in BDG1 male mice, after intraperitoneal administration at a dose of 6.4 mg/kg on day 5; assay type: functional; procedure, shortened: as §2
[37] = tested on: Mus musculus; assay: Effect of compound on total white blood cell count in BDG1 male mice, after intraperitoneal administration at a dose of 6.4 mg/kg on day 3; assay type: functional; procedure, shortened: as §2
[38] = tested on: Mus musculus; assay: Effect of compound on total white blood cell count in BDG1 male mice, after intraperitoneal administration at a dose 6.4 mg/kg on day 7; assay type: functional; procedure, shortened: as §4

**Q.** Which results are given for `COC12[C@@H](COC(N)=O)C3=C(C(=O)C(C)=C(NCCCO)C3=O)N1C[C@@H]1[C@H]2N1C` (some centres not stated)?
**A.** selectivity ratio [1]: 16; T/C [2]: 239%; minimal effective dose [3]: 1.6 mg/kg; Change [4]: -72%; Change [5]: -78%; Change [6]: -85%

**Q.** For `COC12[C@@H](COC(N)=O)c3c(O)c(N=C4C=CC(=O)C=C4)c(C)c(O)c3N1C[C@@H]1[C@H]2N1C` (some centres not stated), which selectivity ratio [1] is on record?
**A.** 4

**Q.** What about the T/C [7] of the same compound?
**A.** 137%

**Q.** What about the minimal effective dose [8] of the same compound?
**A.** 1.6 mg/kg

**Q.** Which Change [9] does the source give for `COC12[C@@H]3N[C@@H]3CN1C1=C(C(=O)C(NCC3CCCO3)=C(C)C1=O)[C@@H]2COC(N)=O` (some centres not stated) here?
**A.** -44%

**Q.** And the selectivity ratio [1]?
**A.** 64

**Q.** What about the T/C [2] of the same compound?
**A.** 289%

**Q.** And the E1/2 [10]?
**A.** -0.41

**Q.** What about the minimal effective dose [3] of the same compound?
**A.** 0.4 mg/kg

**Q.** What about the Survivors [11] of the same compound?
**A.** 4

**Q.** What about the Change [12] of the same compound?
**A.** -13%

**Q.** And the Change [13]?
**A.** -58%

**Q.** What about the Survivors [14] of the same compound?
**A.** 1

**Q.** And the T/C [15]?
**A.** 179%

**Q.** And the T/C [16]?
**A.** 146%

**Q.** And the Survivors [17]?
**A.** 1

**Q.** And the T/C [18]?
**A.** 173%

**Q.** What about the T/C [19] of the same compound?
**A.** 240%

**Q.** And the Change [20]?
**A.** -54%

**Q.** And the Change [21]?
**A.** -76%

**Q.** And the Change [22]?
**A.** -25%

**Q.** What about the Change [23] of the same compound?
**A.** -72%

**Q.** And the Change [24]?
**A.** -19%

**Q.** And the Survivors [25]?
**A.** 3

**Q.** And the T/C [26]?
**A.** 326%

**Q.** What about the Change [27] of the same compound?
**A.** -62%

**Q.** And the Change [28]?
**A.** -54%

**Q.** Which selectivity ratio [1] does the source give for `COC12[C@@H]3N[C@@H]3CN1C1=C(C(=O)C(NCc3ccccc3)=C(C)C1=O)[C@@H]2COC(N)=O` (some centres not stated) here?
**A.** 8

**Q.** What about the T/C [29] of the same compound?
**A.** 188%

**Q.** And the minimal effective dose [30]?
**A.** 1.6 mg/kg

**Q.** For `COC12[C@@H]3N[C@@H]3CN1C1=C(C(=O)C(NCC(N)=O)=C(C)C1=O)[C@@H]2COC(N)=O` (some centres not stated), which selectivity ratio [1] is on record?
**A.** 16

**Q.** What about the T/C [7] of the same compound?
**A.** 217%

**Q.** And the minimal effective dose [8]?
**A.** 0.4 mg/kg

**Q.** What does the source list for `COC12[C@@H](COC(N)=O)C3=C(C(=O)C(C)=C(NC4CC4)C3=O)N1C[C@@H]1[C@H]2N1C` (some centres not stated)?
**A.** selectivity ratio [1]: 2; T/C [29]: 167%

**Q.** What does the source list for `COC1=C(C)C(=O)C2=C(C1=O)[C@H](COC(N)=O)C1(OC)[C@H]3[C@@H](CN21)N3C` (some centres not stated)?
**A.** selectivity ratio [1]: 8; T/C [31]: 180%; minimal effective dose [32]: 0.4 mg/kg

**Q.** For `C#CC(C)(C)NC1=C(C)C(=O)C2=C(C1=O)[C@H](COC(N)=O)C1(OC)[C@@H]3N[C@@H]3CN21` (some centres not stated), which selectivity ratio [1] is on record?
**A.** 16

**Q.** What about the T/C [2] of the same compound?
**A.** 178%

**Q.** And the minimal effective dose [3]?
**A.** 1.6 mg/kg

**Q.** With `COC(=O)CNC1=C(C)C(=O)C2=C(C1=O)[C@H](COC(N)=O)C1(OC)[C@@H]3N[C@@H]3CN21` (some centres not stated) as the compound, how does the selectivity ratio [1] read?
**A.** 32

**Q.** And the Change [33]?
**A.** -65%

**Q.** What about the Change [34] of the same compound?
**A.** -55%

**Q.** What about the Change [35] of the same compound?
**A.** -68%

**Q.** What about the T/C [29] of the same compound?
**A.** 300%

**Q.** And the Change [36]?
**A.** -55%

**Q.** And the Change [37]?
**A.** -39%

**Q.** And the Change [38]?
**A.** -21%

**Q.** With `CO[C@@]12[C@H](COC(N)=O)C3=C(C(=O)C(C)=C(N)C3=O)N1C[C@H]1[C@@H]2N1C` (some centres not stated) [PORFIROMYCIN] as the compound, how does the selectivity ratio [1] read?
**A.** 16

**Q.** What about the T/C [29] of the same compound?
**A.** 225%

**Q.** And the minimal effective dose [30]?
**A.** 0.8 mg/kg
